Experimental data published in ChEMBL document CHEMBL1142349, “Molecular modeling study and synthesis of novel pyrrolo[2,3-d]pyrimidines and pyrrolotriazolopyrimidines of expected antitumor and radioprotective activities” (Bioorg Med Chem, 2008).

How the values were obtained:
Ehrlich [1] = test: Cytotoxicity against mouse Ehrlich Ascites carcinoma assessed as non viable cells at 50 umol/mL after 2 hrs by trypan blue exclusion assay; type: functional
Procedure, shortened: (§1)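 EAC cells at 2.5 × 10^6/ml in saline. Compounds were dissolved in DMSO:saline (7:3). 100 µL cell suspension was mixed with compound and made to 1 mL with saline, giving final 200, 100, 75, 50 and 25 µM. Incubated 2 h at 37 °C. Trypan blue exclusion gave % non-viable cells. IC50 was read from the survival-ratio vs concentration curve.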

[2] = Cytotoxicity against mouse Ehrlich Ascites carcinoma after 2 hrs by trypan blue exclusion assay; type: functional; procedure, shortened: as §1
Ehrlich [3] = test: Cytotoxicity against mouse Ehrlich Ascites carcinoma assessed as non viable cells at 75 umol/mL after 2 hrs by trypan blue exclusion assay; type: functional; procedure, shortened: as §1
Ehrlich [4] = test: Cytotoxicity against mouse Ehrlich Ascites carcinoma assessed as non viable cells at 25 umol/mL after 2 hrs by trypan blue exclusion assay; type: functional; procedure, shortened: as §1
Ehrlich [5] = test: Cytotoxicity against mouse Ehrlich Ascites carcinoma assessed as non viable cells at 100 umol/mL after 2 hrs by trypan blue exclusion assay; type: functional; procedure, shortened: as §1
Ehrlich [6] = test: Cytotoxicity against mouse Ehrlich Ascites carcinoma assessed as non viable cells at 200 umol/mL after 2 hrs by trypan blue exclusion assay; type: functional; procedure, shortened: as §1
Mus musculus [7] = test: Radioprotective activity against gamma-irradiated Swiss albino mouse assessed as reduction of plasma lipid peroxide level at 150 mg/kg, ip after 7 days relative to control; type: functional; design: scale not given: the % may be the effect or the level left; conditions: route intraperitoneal
Procedure, shortened: (§2)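 Female Swiss albino mice (25–30 g) were dosed ip at 150 mg/kg in CMC every other day ×3 over 7 days. Each dose was given 30 min before 6 Gy whole-body γ-irradiation (Cs-137, 0.86 Gy/min). Mice were fasted 16 h and bled by heart puncture 1 day after the last irradiation. Plasma lipid peroxide was measured as MDA (Yoshioka). Values are mean ± SE, n=8, as % change from control, with t test.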

Mus musculus [8] = test: Radioprotective activity against gamma-irradiated Swiss albino mouse assessed as reduction of plasma lipid peroxide level at 150 mg/kg, ip after 7 days; type: functional; conditions: route intraperitoneal; procedure, shortened: as §2
Mus musculus [9] = test: Radioprotective activity against gamma-irradiated Swiss albino mouse assessed as increase in blood glutathione level at 150 mg/kg, ip after 7 days relative to control; conditions: route intraperitoneal
Mus musculus [10] = test: Radioprotective activity against gamma-irradiated Swiss albino mouse assessed as increase in blood glutathione level at 150 mg/kg, ip after 7 days; conditions: route intraperitoneal

N=c1c2c(-c3ccccc3)cn(-c3ccc(S(N)(=O)=O)cc3)c2ncn1NC(=S)Nc1ccccc1
Activity (Ehrlich [1]): 60% | IC50 [2]: 26.5 µM | Activity (Ehrlich [3]): 80% | Activity (Ehrlich [4]): 50% | Activity (Ehrlich [5]): 95% | Activity (Ehrlich [6]): 100%

N#Cc1c(N)nn2cnc3c(c(-c4ccccc4)cn3-c3ccc(S(N)(=O)=O)cc3)c12
Activity (Ehrlich [1]): 0% | IC50 [2]: > 200 µM | Activity (Ehrlich [3]): 0% | Activity (Ehrlich [4]): 0% | Activity (Ehrlich [5]): 0% | Activity (Ehrlich [6]): 0%

NS(=O)(=O)c1ccc(-n2cc(-c3ccccc3)c3c2ncn2nc(-c4ccccc4)nc32)cc1
Activity (Ehrlich [1]): 0% | IC50 [2]: > 200 µM | Activity (Ehrlich [3]): 0% | Activity (Ehrlich [4]): 0% | Activity (Ehrlich [5]): 0% | Activity (Ehrlich [6]): 0%

COc1cccc2c1C(=O)c1c(O)c3c(c(O)c1C2=O)C[C@@](O)(C(=O)CO)C[C@@H]3O[C@H]1C[C@H](N)[C@H](O)[C@H](C)O1 [DOXORUBICIN]
Activity (Ehrlich [1]): 55% | IC50 [2]: 81.5 µM | Activity (Ehrlich [3]): 64% | Activity (Ehrlich [4]): 20% | Activity (Ehrlich [5]): 75% | Activity (Ehrlich [6]): 100%

CC(=O)NS(=O)(=O)c1ccc(-n2cc(-c3ccccc3)c3c2ncn2nc(C)nc32)cc1
Activity (Ehrlich [1]): 5% | IC50 [2]: 75.8 µM | Activity (Ehrlich [3]): 20% | Activity (Ehrlich [4]): 0% | Activity (Ehrlich [5]): 80% | Activity (Ehrlich [6]): 100%

N#CCc1nc2c3c(-c4ccccc4)cn(-c4ccc(S(N)(=O)=O)cc4)c3ncn2n1
Activity (Ehrlich [1]): 0% | IC50 [2]: 90.2 µM | Activity (Ehrlich [3]): 15% | Activity (Ehrlich [4]): 0% | Activity (Ehrlich [5]): 80% | Activity (Ehrlich [6]): 90%

NS(=O)(=O)c1ccc(-n2cc(-c3ccccc3)c3/c(=N/C(=O)c4ccc(Cl)cc4)n(NC(=O)c4ccc(Cl)cc4)cnc32)cc1
Activity (Mus musculus [7]): 101% | Activity (Mus musculus [8]): 80.3 µmol/mL | Activity (Mus musculus [9]): 386% | Activity (Mus musculus [10]): 304 mg/dL

NS(=O)(=O)c1ccc(-n2cc(-c3ccccc3)c3c2ncn2nc(S)nc32)cc1
Activity (Ehrlich [1]): 0% | IC50 [2]: 90.2 µM | Activity (Ehrlich [3]): 20% | Activity (Ehrlich [4]): 0% | Activity (Ehrlich [5]): 80% | Activity (Ehrlich [6]): 80%

N#Cc1c(-c2ccccc2)cn(-c2ccc(S(N)(=O)=O)cc2)c1N
Activity (Ehrlich [1]): 80% | IC50 [2]: 88.8 µM | Activity (Ehrlich [3]): 100% | Activity (Ehrlich [4]): 40% | Activity (Ehrlich [5]): 100% | Activity (Ehrlich [6]): 100%

NS(=O)(=O)c1ccc(-n2cc(-c3ccccc3)c3c2ncn2ncnc32)cc1
Activity (Ehrlich [1]): 0% | IC50 [2]: 100 µM | Activity (Ehrlich [3]): 15% | Activity (Ehrlich [4]): 0% | Activity (Ehrlich [5]): 60% | Activity (Ehrlich [6]): 90%
